# Data as given in ChEMBL document CHEMBL5724801, “EUbOPEN Chemogenomics Library - Multiplex” (2024).
# Values joined by “and” are separate entries in the source; they are usually repeats but may differ in a detail not shown here. Identical values can stand only once.
# Columns and labels:
# Fibroblast = assay: Multiplex assay against human fibroblast; assay type: toxicity, cell-based
# Method in brief: (§1)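 Hoechst33342, BioTracker Green Microtubule Cytoskeleton Dye, MitoTracker Red and Annexin V Alexa Fluor 680 were added to live cells at seeding, and imaging on a CQ1 microscope at 37°C and 5% CO2 followed compound addition. Gating by CellPathfinder machine learning separated cells into Hoechst high-intensity objects or normal cells, then normal cells into healthy, pyknosed or fragmented nuclei, then pyknosed cells into mitotic or apoptotic. Per cents of healthy-nucleus cells are reported for the tubulin, mitochondrial-mass and membrane-permeability phenotypes.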
# HEK-293T = assay: Multiplex assay against HEK293T; assay type: toxicity, cell-based; settings: human; method in brief: as §1
# [1] = 12 h, 1 µM, compound concentration 1 uM
# [2] = 12 h, 10 µM, compound concentration 10 uM
# [3] = 24 h, 1 µM, compound concentration 1 uM
# [4] = 24 h, 10 µM, compound concentration 10 uM
# [5] = 48 h, 1 µM, compound concentration 1 uM
# [6] = 48 h, 10 µM, compound concentration 10 uM
smiles,measurement,setting,value
CC(=O)NCC(=O)N1[C@@H]2CC[C@H]1c1ccc(Nc3ncc(C(F)(F)F)c(NC4CCC4)n3)cc12 [PF-03814735],Population Apoptotic (%),Fibroblast; [1],14.81% and 22.73%
same,Population Fragmented Nuclei (%),Fibroblast; [1],12.78% and 6.01%
same,Population Healthy Nuclei (%),Fibroblast; [1],72.22% and 81.97%
same,Population Hoechst High Intensity Objects (%),Fibroblast; [1],0%
same,Population Membrane Permeable-Phenotype (%),Fibroblast; [1],4.62% and 4%
same,Population Mitochondria Different-Phenotype (%),Fibroblast; [1],7.69% and 10.67%
same,Population Mitotic Cells (%),Fibroblast; [1],85.19% and 77.27%
same,Population Normal (%),Fibroblast; [1],100%
same,Population Pyknosed Nuclei (%),Fibroblast; [1],15% and 12.02%
same,Population Tubulin-Different-Phenotype (%),Fibroblast; [1],20% and 22.67%
same,Total Cell Count,Fibroblast; [1],180 and 183
same,Population Apoptotic (%),Fibroblast; [2],46.51% and 79.49%
same,Population Fragmented Nuclei (%),Fibroblast; [2],20.25% and 27.83%
same,Population Healthy Nuclei (%),Fibroblast; [2],53.37% and 53.77%
same,Population Hoechst High Intensity Objects (%),Fibroblast; [2],0%
same,Population Membrane Permeable-Phenotype (%),Fibroblast; [2],25.29% and 34.21%
same,Population Mitochondria Different-Phenotype (%),Fibroblast; [2],17.24% and 20.18%
same,Population Mitotic Cells (%),Fibroblast; [2],53.49% and 20.51%
same,Population Normal (%),Fibroblast; [2],100%
same,Population Pyknosed Nuclei (%),Fibroblast; [2],26.38% and 18.4%
same,Population Tubulin-Different-Phenotype (%),Fibroblast; [2],36.78% and 78.07%
same,Total Cell Count,Fibroblast; [2],163 and 212
same,Population Apoptotic (%),Fibroblast; [3],18.18% and 31.25%
same,Population Fragmented Nuclei (%),Fibroblast; [3],18.48% and 9.2%
same,Population Healthy Nuclei (%),Fibroblast; [3],75.54% and 81.61%
same,Population Hoechst High Intensity Objects (%),Fibroblast; [3],0%
same,Population Membrane Permeable-Phenotype (%),Fibroblast; [3],9.35% and 5.63%
same,Population Mitochondria Different-Phenotype (%),Fibroblast; [3],5.76% and 6.34%
same,Population Mitotic Cells (%),Fibroblast; [3],81.82% and 68.75%
same,Population Normal (%),Fibroblast; [3],100%
same,Population Pyknosed Nuclei (%),Fibroblast; [3],5.98% and 9.2%
same,Population Tubulin-Different-Phenotype (%),Fibroblast; [3],17.99% and 28.87%
same,Total Cell Count,Fibroblast; [3],184 and 174
same,Population Apoptotic (%),Fibroblast; [4],39.13% and 90.32%
same,Population Fragmented Nuclei (%),Fibroblast; [4],24.36% and 32.26%
same,Population Healthy Nuclei (%),Fibroblast; [4],46.15% and 39.17%
same,Population Hoechst High Intensity Objects (%),Fibroblast; [4],0%
same,Population Normal (%),Fibroblast; [4],100%
same,Population Pyknosed Nuclei (%),Fibroblast; [4],29.49% and 28.57%
same,Population Tubulin-Different-Phenotype (%),Fibroblast; [4],31.94% and 67.06%
same,Total Cell Count,Fibroblast; [4],156 and 217
same,Population Fragmented Nuclei (%),Fibroblast; [5],18.54% and 6.41%
same,Population Healthy Nuclei (%),Fibroblast; [5],75.28% and 89.74%
same,Population Hoechst High Intensity Objects (%),Fibroblast; [5],0%
same,Population Membrane Permeable-Phenotype (%),Fibroblast; [5],1.49% and 7.14%
same,Population Normal (%),Fibroblast; [5],100%
same,Population Pyknosed Nuclei (%),Fibroblast; [5],6.18% and 3.85%
same,Population Tubulin-Different-Phenotype (%),Fibroblast; [5],14.18% and 30.71%
same,Total Cell Count,Fibroblast; [5],178 and 156
same,Population Apoptotic (%),Fibroblast; [6],36.84% and 83.78%
same,Population Fragmented Nuclei (%),Fibroblast; [6],23.6% and 31.34%
same,Population Healthy Nuclei (%),Fibroblast; [6],64.6% and 51.61%
same,Population Hoechst High Intensity Objects (%),Fibroblast; [6],0%
same,Population Mitochondria Different-Phenotype (%),Fibroblast; [6],26.92% and 25%
same,Population Normal (%),Fibroblast; [6],100%
same,Population Pyknosed Nuclei (%),Fibroblast; [6],11.8% and 17.05%
same,Total Cell Count,Fibroblast; [6],161 and 217
same,Population Apoptotic (%),HEK-293T; [1],13.45% and 7.26%
same,Population Fragmented Nuclei (%),HEK-293T; [1],1.8% and 4%
same,Population Hoechst High Intensity Objects (%),HEK-293T; [1],0.36% and 0%
same,Population Membrane Permeable-Phenotype (%),HEK-293T; [1],0% and 5%
same,Population Mitochondria Different-Phenotype (%),HEK-293T; [1],42.86% and 15%
same,Population Mitotic Cells (%),HEK-293T; [1],86.55% and 92.74%
same,Population Normal (%),HEK-293T; [1],99.64% and 100%
same,Population Pyknosed Nuclei (%),HEK-293T; [1],42.81% and 82.67%
same,Total Cell Count,HEK-293T; [1],279 and 150
same,Population Apoptotic (%),HEK-293T; [2],22.73% and 21.78%
same,Population Fragmented Nuclei (%),HEK-293T; [2],2.61% and 0.88%
same,Population Hoechst High Intensity Objects (%),HEK-293T; [2],0.65% and 0%
same,Population Membrane Permeable-Phenotype (%),HEK-293T; [2],0%
same,Population Mitochondria Different-Phenotype (%),HEK-293T; [2],27.87% and 27.27%
same,Population Mitotic Cells (%),HEK-293T; [2],77.27% and 78.22%
same,Population Normal (%),HEK-293T; [2],99.35% and 100%
same,Population Pyknosed Nuclei (%),HEK-293T; [2],57.52% and 89.38%
same,Population Tubulin-Different-Phenotype (%),HEK-293T; [2],75.41% and 45.45%
same,Total Cell Count,HEK-293T; [2],154 and 113
same,Population Apoptotic (%),HEK-293T; [3],21.25% and 13.04%
same,Population Fragmented Nuclei (%),HEK-293T; [3],1.47% and 2.07%
same,Population Healthy Nuclei (%),HEK-293T; [3],75.07% and 34.48%
same,Population Hoechst High Intensity Objects (%),HEK-293T; [3],0%
same,Population Membrane Permeable-Phenotype (%),HEK-293T; [3],0.78% and 4%
same,Population Mitochondria Different-Phenotype (%),HEK-293T; [3],20.31% and 10%
same,Population Mitotic Cells (%),HEK-293T; [3],78.75% and 86.96%
same,Population Normal (%),HEK-293T; [3],100%
same,Population Pyknosed Nuclei (%),HEK-293T; [3],23.46% and 63.45%
same,Total Cell Count,HEK-293T; [3],341 and 145
same,Population Apoptotic (%),HEK-293T; [4],65.09% and 50.43%
